Article PMC11425819 (ACS Omega, 2024)

Key:
H9C2 cells [1] = experiment: Mitochondrial morphology analysis; type: cell-based, rat; conditions: 10 μM, vs H/R alone
In short: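 H9C2 cells were pretreated 12 h with test compound (10 μM), then given 6 h hypoxia and 4 h reoxygenation in 10% FBS DMEM/F12. Cells were stained with MitoTracker and imaged by laser-scanning microscopy (60× oil). Mitochondria were scored as tubular, intermediate or fragmented. The value is the percentage of cells with intermediate or fragmented mitochondria, from 100 cells per experiment over four independent experiments (SEM).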

H9C2 cells [2] = experiment: mPTP opening; type: cell-based, rat; conditions: 10 μM, 12 h pretreatment, H/R, compared with H/R alone, at least four independent experiments
In short: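 H9C2 cells were pretreated 12 h with test compound (10 μM), then given 6 h hypoxia alone or H/R; an autophagy inducer (10 μM) served as comparator. Cells were loaded with calcein (2 μM) and CoCl2 (1 mM) in HBSS/Ca2+ for 15 min at 37 °C. Co2+ quenches cytosolic calcein, so retained mitochondrial calcein fluorescence indicates a closed mPTP.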

`CC1(C)CC(NC(=O)C[P+](c2ccccc2)(c2ccccc2)c2ccccc2)CC(C)(C)N1[O]` [Mito-Tempo] was tested, and the “fragmented mitochondrial appearance after H/R” value (H9C2 cells [1]) was “attenuated the fragmented mitochondrial appearance”.

In the case of `CO[C@H]1C[C@@H]2CC[C@@H](C)[C@@](O)(O2)C(=O)C(=O)N2CCCC[C@H]2C(=O)O[C@H]([C@H](C)C[C@@H]2CC[C@@H](O)[C@H](OC)C2)CC(=O)[C@H](C)/C=C(\C)[C@@H](O)[C@@H](OC)C(=O)[C@H](C)C[C@H](C)/C=C/C=C/C=C/1C` [rapamycin], the “mitochondrial calcein fluorescence (mPTP opening)” value (H9C2 cells [2]) is reported as “considerably higher”.
